Reference: ChEMBL document CHEMBL4725283, “Selective Peptidomimetic Inhibitors of NTMT1/2: Rational Design, Synthesis, Characterization, and Crystallographic Studies” (J Med Chem, 2020)
Active and inactive are the calls of the source. The calls are words filed in the database; no cut-off is given here.

How the values were obtained:
[1] = target: T1, N-terminal Xaa-Pro-Lys N-methyltransferase 1 (Homo sapiens) (UniProt Q9BV86); assay: Substrate activity at recombinant human full-length His6-tagged NTMT1 (1 to 222 residues) expressed in Escherichia coli BL21-CodonPlus(DE3)-RIL competent cells by MALDI-MS analysis
T1 sequence (whole entry): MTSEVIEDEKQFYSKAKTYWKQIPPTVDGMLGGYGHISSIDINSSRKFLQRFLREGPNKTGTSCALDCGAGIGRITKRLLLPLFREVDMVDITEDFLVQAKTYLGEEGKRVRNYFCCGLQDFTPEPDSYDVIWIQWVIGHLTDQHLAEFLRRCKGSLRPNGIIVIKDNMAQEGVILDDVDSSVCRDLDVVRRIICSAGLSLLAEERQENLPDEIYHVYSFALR

[2] = target: T2, Histone-lysine N-methyltransferase EHMT2 (Homo sapiens, UniProt Q96KQ7); assay: Inhibition of human His-tagged G9a (913 to 1193 residues) expressed in Escherichia coli BL21-CodonPlus(DE3)-RIL using H3-21 peptide as substrate preincubated for 10 mins in presence of SAM followed by substrate addition by fluorescence assay
T2 sequence (Q96KQ7 whole entry): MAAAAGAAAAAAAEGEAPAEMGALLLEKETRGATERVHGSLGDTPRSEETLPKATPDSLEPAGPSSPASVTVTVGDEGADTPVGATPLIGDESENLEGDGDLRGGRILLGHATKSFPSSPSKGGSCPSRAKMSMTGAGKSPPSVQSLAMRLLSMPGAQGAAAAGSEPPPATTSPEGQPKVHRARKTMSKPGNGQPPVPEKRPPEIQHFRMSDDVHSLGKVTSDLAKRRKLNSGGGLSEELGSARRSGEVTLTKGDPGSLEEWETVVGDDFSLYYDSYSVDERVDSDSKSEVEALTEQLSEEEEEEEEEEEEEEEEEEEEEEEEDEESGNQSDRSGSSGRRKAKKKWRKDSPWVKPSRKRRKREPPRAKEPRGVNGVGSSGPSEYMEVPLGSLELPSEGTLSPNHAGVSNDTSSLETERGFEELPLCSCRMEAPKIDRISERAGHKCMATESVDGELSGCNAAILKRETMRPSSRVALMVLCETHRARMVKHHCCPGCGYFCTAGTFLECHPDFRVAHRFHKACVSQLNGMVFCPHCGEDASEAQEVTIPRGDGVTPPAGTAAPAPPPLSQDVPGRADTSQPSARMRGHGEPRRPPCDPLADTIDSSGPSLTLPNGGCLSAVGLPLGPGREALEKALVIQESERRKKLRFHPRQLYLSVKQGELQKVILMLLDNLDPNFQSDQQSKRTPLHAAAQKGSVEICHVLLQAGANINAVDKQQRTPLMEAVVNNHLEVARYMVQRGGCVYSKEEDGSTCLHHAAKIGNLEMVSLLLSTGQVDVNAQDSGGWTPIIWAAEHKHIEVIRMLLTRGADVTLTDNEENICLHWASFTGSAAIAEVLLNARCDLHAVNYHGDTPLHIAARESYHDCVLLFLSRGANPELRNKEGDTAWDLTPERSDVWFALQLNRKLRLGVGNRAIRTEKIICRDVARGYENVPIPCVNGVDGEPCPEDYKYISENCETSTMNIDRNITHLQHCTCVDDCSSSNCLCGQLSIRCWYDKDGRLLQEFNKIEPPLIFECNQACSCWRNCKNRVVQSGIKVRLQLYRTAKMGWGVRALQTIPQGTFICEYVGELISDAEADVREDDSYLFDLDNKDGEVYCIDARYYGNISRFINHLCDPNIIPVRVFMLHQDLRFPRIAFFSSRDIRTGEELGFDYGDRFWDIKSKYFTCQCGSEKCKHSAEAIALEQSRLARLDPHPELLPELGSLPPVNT

Homo sapiens [3] = species: Homo sapiens; assay: Selectivity for human NTMT1 over human ASH1L at 100 uM
Summary of the method: (§1)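 Panel of 41 PKMTs, PRMTs, DNMTs and NTMT1/2, tested at 100 µM compound in duplicate (n=2).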

[4] = target: T1, N-terminal Xaa-Pro-Lys N-methyltransferase 1 (Homo sapiens); assay: Non-competitive inhibition of recombinant human full-length His6-tagged NTMT1 (1 to 222 residues) expressed in Escherichia coli BL21-CodonPlus(DE3)-RIL competent cells pre-incubated for 10 mins in presence of varying levels of SAM and SAHH before fixed level of RCC1-6 addition and measured after 15 mins by fluorescence based SAHH-coupled assay; conditions: time 25.0 min
Summary of the method: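 Same SAHH-coupled ThioGlo1 set-up as the substrate series: 25 mM Tris pH 7.4, 50 mM KCl, 10 µM SAHH, 0.2 µM NTMT1, 15 µM ThioGlo1, inhibitor 0–100 µM. […] Triplicate IC50 at each SAM level plotted against [SAM]/Km.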

[5] = Drug penetration in human HCT116 cells at 100 uM by MALDI-MS analysis; assay type: ADME, cell-based; conditions: hct-116, 100 µM
Summary of the method: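 HCT116 cells in McCoy's 5A with 10% FBS and 1% antibiotic-antimycotic, seeded at 0.1 × 10^6 cells/mL in 24-well plates and held overnight at 37 °C, 5% CO2. Compound added for the specified time, with TAT peptide as control. Cells washed three times with PBS, lysed by two snap-freezes in liquid nitrogen, and the lysate checked for compound by MALDI with DHB matrix.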

Homo sapiens [6] = species: Homo sapiens; assay: Selectivity for human NTMT1 over human DNMT3a at 100 uM; summary of the method: as §1
Homo sapiens [7] = species: Homo sapiens; assay: Selectivity for human NTMT1 over human DOT1L at 100 uM; summary of the method: as §1
Homo sapiens [8] = species: Homo sapiens; assay: Selectivity for human NTMT1 over human EZH1 complex at 100 uM; summary of the method: as §1
Homo sapiens [9] = species: Homo sapiens; assay: Selectivity for human NTMT1 over human NSD2 at 100 uM; summary of the method: as §1
Homo sapiens [10] = species: Homo sapiens; assay: Selectivity for human NTMT1 over human PRDMT4 at 100 uM; summary of the method: as §1
Homo sapiens [11] = species: Homo sapiens; assay: Selectivity for human NTMT1 over human PRDMT5/MEP50 complex at 100 uM; summary of the method: as §1
Homo sapiens [12] = species: Homo sapiens; assay: Selectivity for human NTMT1 over human PRDMT7 at 100 uM; summary of the method: as §1
Homo sapiens [13] = species: Homo sapiens; assay: Selectivity for human NTMT1 over human SETD2 at 100 uM; summary of the method: as §1
Homo sapiens [14] = species: Homo sapiens; assay: Selectivity for human NTMT1 over human SUV39H at 100 uM; summary of the method: as §1
Homo sapiens [15] = species: Homo sapiens; assay: Selectivity for human NTMT2 over human DOT1L at 100 uM
Summary of the method: (§2)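 Single-point panel screen against 41 PKMTs, PRMTs, DNMTs and NTMT1/2. Each compound was tested at 100 µM, in duplicate (n=2).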

Homo sapiens [16] = species: Homo sapiens; assay: Selectivity for human NTMT2 over human EZH1 complex at 100 uM; summary of the method: as §2
Homo sapiens [17] = species: Homo sapiens; assay: Selectivity for human NTMT2 over human EZH2 complex at 100 uM; summary of the method: as §2
Homo sapiens [18] = species: Homo sapiens; assay: Selectivity for human NTMT2 over GST-tagged human METTL21A at 100 uM; summary of the method: as §2
Homo sapiens [19] = species: Homo sapiens; assay: Selectivity for human NTMT2 over human NSD2 at 100 uM; summary of the method: as §2
Homo sapiens [20] = species: Homo sapiens; assay: Selectivity for human NTMT2 over human NSD2 T1150A mutant at 100 uM; summary of the method: as §2
Homo sapiens [21] = species: Homo sapiens; assay: Selectivity for human NTMT2 over human SET1b complex at 100 uM; summary of the method: as §2
Homo sapiens [22] = species: Homo sapiens; assay: Selectivity for human NTMT2 over human SET7/9 at 100 uM; summary of the method: as §2
Homo sapiens [23] = species: Homo sapiens; assay: Selectivity for human NTMT2 over human SMYD1 at 100 uM; summary of the method: as §2
Homo sapiens [24] = species: Homo sapiens; assay: Selectivity for human NTMT2 over human SMYD2 at 100 uM; summary of the method: as §2

Q: Which results are given for N=C(N)NCCC[C@H](NC(=O)[C@H](CCCCN)NC(=O)[C@@H]1CCCN1C(=O)Cc1ccc(O)cc1)C(N)=O?
A: Activity [1]: inactive; IC50 [2]: > 100 µM; Selectivity ratio (Homo sapiens [3]): > 100; inhibition [4]: Active; Drug uptake [5]: Not Active; Selectivity ratio (Homo sapiens [6]): > 100; Selectivity ratio (Homo sapiens [7]): > 100; Selectivity ratio (Homo sapiens [8]): > 100; Selectivity ratio (Homo sapiens [9]): > 100; Selectivity ratio (Homo sapiens [10]): > 100; Selectivity ratio (Homo sapiens [11]): > 100; Selectivity ratio (Homo sapiens [12]): > 100; Selectivity ratio (Homo sapiens [13]): > 100; Selectivity ratio (Homo sapiens [14]): > 100; Selectivity ratio (Homo sapiens [15]): > 100; Selectivity ratio (Homo sapiens [16]): > 100; Selectivity ratio (Homo sapiens [17]): > 100; Selectivity ratio (Homo sapiens [18]): > 100; Selectivity ratio (Homo sapiens [19]): > 100; Selectivity ratio (Homo sapiens [20]): > 100; Selectivity ratio (Homo sapiens [21]): > 100; Selectivity ratio (Homo sapiens [22]): > 100; Selectivity ratio (Homo sapiens [23]): > 100; Selectivity ratio (Homo sapiens [24]): > 100
